Assays:
[1] = test system: Ramos; assay: Anticancer activity against human Ramos cells assessed as cell viability measured after 72 hrs by MTT assay; format: functional, cell-based
Procedure, shortened: (§1)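 MTS growth assay after 72 h compound exposure. RPMI8226 (1×10^4/well), THP-1 and Ramos (5×10^4/well) were cultured in RPMI 1640 with 10% FBS. MGC-803, HeLa and SW480 (5×10^3/well) were cultured in DMEM with 10% FBS. All at 37 °C, 5% CO2. MTS was added for 3 h at 37 °C and OD read at 490 nm. IC50 from 7 concentrations; triplicate wells, three independent experiments.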

[2] = test system: HeLa; assay: Anticancer activity against human HeLa cells assessed as cell viability measured after 72 hrs by MTT assay; format: functional, cell-based; procedure, shortened: as §1
[3] = test system: RPMI-8226; assay: Anticancer activity against human RPMI8226 cells assessed as cell viability measured after 72 hrs by MTT assay; format: functional, cell-based; details: RPMI-8226, 72 h; procedure, shortened: as §1
[4] = test system: THP-1; assay: Anticancer activity against human THP-1 cells assessed as cell viability measured after 72 hrs by MTT assay; format: functional, cell-based; details: THP-1, 72 h; procedure, shortened: as §1
[5] = test system: SW480; assay: Anticancer activity against human SW480 cells assessed as cell viability measured after 72 hrs by MTT assay; format: functional, cell-based; details: SW480, 72 h; procedure, shortened: as §1
[6] = test system: MGC-803; assay: Anticancer activity against human MGC-803 cells assessed as cell viability measured after 72 hrs by MTT assay; format: functional, cell-based; details: MGC-803, 72 h; procedure, shortened: as §1
[7] = Cytotoxicity in African green monkey Vero E6 cells assessed as reduction in cell viability after 48 hrs by Celltiter Glo luminescent assay; format: cell-based; details: chlorocebus aethiops, vero e6, 48 h
Procedure, shortened: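 CellTiter-Glo viability: Vero E6 cells at 2 × 10^4 cells/well were exposed to serially diluted compound for 48 h. Luminescence was read 10 min after substrate addition. CC50 was derived by curve fitting.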

[8] = test system: SARS-CoV-2; assay: Antiviral activity against SARS coronavirus 2 infected in Vero E6 cells assessed as plague reduction measured after 1 hr; format: functional, organism-based; details: Severe acute respiratory syndrome coronavirus 2, Vero C1008, 1 h

Compound: CCc1cccc(NC(=O)C(=O)[C@H](CC(C)C)NC(=O)[C@H](CC(C)C)NC(=O)[C@H](CC(C)C)NC(=O)OCc2ccccc2)c1
- IC50 [1]: 45.7 nM
- IC50 [2]: 212 nM
- IC50 [3]: 40.4 nM
- IC50 [4]: 71.1 nM
- IC50 [5]: 82.9 nM
- IC50 [6]: 78.5 nM

Compound: COc1ccc(C[C@H](NC(=O)[C@H](C)NC(=O)c2ccc(-c3ccccc3)cc2)C(=O)N[C@@H](CC(C)C)C(=O)C(=O)Nc2ccccc2)cc1
- IC50 [1]: 464 nM
- IC50 [2]: 8700 nM
- IC50 [3]: 455 nM
- IC50 [4]: 568 nM
- IC50 [5]: 2440 nM
- IC50 [6]: 2020 nM

Compound: CC(=O)c1cccc(NC(=O)C(=O)[C@H](CC(C)C)NC(=O)[C@H](Cc2c[nH]c3ccccc23)NC(=O)[C@H](CC(C)C)NC(=O)OCc2ccccc2)c1
- IC50 [1]: 38.4 nM
- IC50 [3]: 91 nM
- IC50 [4]: 78.1 nM
- IC50 [5]: 94.2 nM
- IC50 [6]: 88.8 nM

Compound: COc1ccc(C[C@H](NC(=O)[C@H](C)NC(=O)CN2CCOCC2)C(=O)N[C@@H](Cc2ccccc2)C(=O)C(=O)Nc2ccccc2)cc1
- Activity [7]: Non-Toxic
- EC50 [8]: 1280 nM

Compound: COc1ccc(C[C@H](NC(=O)[C@H](C)NC(=O)c2ccc(-c3ccc(C(C)=O)cc3)o2)C(=O)N[C@@H](CC(C)C)C(=O)C(=O)Nc2ccccc2)cc1
- IC50 [1]: 428 nM
- IC50 [2]: 3200 nM
- IC50 [3]: 475 nM
- IC50 [4]: 475 nM
- IC50 [5]: 2000 nM
- IC50 [6]: 1160 nM

Compound: COc1cc(NC(=O)C(=O)[C@H](CC(C)C)NC(=O)[C@H](CC(C)C)NC(=O)[C@H](CC(C)C)NC(=O)OCc2ccccc2)cc(OC)c1
- IC50 [1]: 26.9 nM
- IC50 [2]: 120 nM
- IC50 [3]: 37.6 nM
- IC50 [4]: 70.7 nM
- IC50 [5]: 72.5 nM
- IC50 [6]: 68.5 nM

Compound: CC(C)C[C@H](NC(=O)OCc1ccccc1)C(=O)N[C@@H](CC(C)C)C(=O)N[C@@H](CC(C)C)C(=O)C(=O)Nc1ccccc1
- IC50 [1]: 53.6 nM
- IC50 [2]: 288 nM
- IC50 [3]: 67.8 nM
- IC50 [4]: 88.1 nM
- IC50 [5]: 106 nM
- IC50 [6]: 119 nM
